The results in this text go back to ChEMBL document CHEMBL3997779, “Rhodamine B conjugates of triterpenoic acids are cytotoxic mitocans even at nanomolar concentrations” (Eur J Med Chem, 2017).

Active and inactive are the calls of the source.

In data set [1] the test system is 8505C. Briefly: Cytotoxicity against human 8505C cells after 96 hrs by SRB assay. Format: functional, cell-based. In a few lines: (§1)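 EC50 from sulforhodamine B assay after 96 h exposure. Each value is averaged from three independent experiments, each run in triplicate, with 95% confidence interval. Assay cut-off 30 µM.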
In general terms: The SRB assay estimates cell density from bound dye.

Data set [2] relates to HT-29. Briefly: Cytotoxicity against human HT-29 cells after 96 hrs by SRB assay. Format: functional, cell-based. Conditions: HT-29, 96 h. In a few lines: as §1
Data set [3] has as its system A2780. Briefly: Cytotoxicity against human A2780 cells after 96 hrs by SRB assay. Format: functional, cell-based. To be noted: A2780, 96 h. An outline of the steps:
as §1

Data set [4] relates to 518A2. Briefly: Cytotoxicity against human 518A2 cells after 96 hrs by SRB assay. Conditions: 518A2, 96 h. Format: functional, cell-based. In a few lines:
as §1

Data set [5] relates to MCF7. Briefly: Cytotoxicity against human MCF7 cells after 96 hrs by SRB assay. Conditions: MCF7, 96 h. Format: functional, cell-based. In a few lines:
as §1

In data set [6] the test system is A549. Briefly: Cytotoxicity against human A549 cells after 96 hrs by SRB assay. Format: functional, cell-based. To be noted: A549, 96 h. An outline of the steps:
as §1

Data set [7] has as its system NIH3T3. Briefly: Cytotoxicity against mouse NIH/3T3 cells after 96 hrs by SRB assay. Format: cell-based. Conditions: NIH3T3, 96 h. In a few lines: as §1
The nature of data set [8]: Selectivity factor, ratio of EC50 for mouse NIH/3T3 cells to EC50 for human A2780 cells.
Data set [9] deals with A2780. Briefly: Induction of morphological changes in human A2780 cells at 0.1 uM after 24 hrs by rhodamine 123/Hoechst 33342 staining-based fluorescence microscopic method. Format: functional, cell-based. In a few lines: (§2)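 Approx. 800,000 A2780 cells grown 24 h in 25 cm² flasks. Medium then replaced with compound-containing medium at 0.1 µM, or blank medium as control, for 24 h. Cells collected, centrifuged at 1200 rpm and 4 °C, and washed in PBS. Live cells stained with Hoechst 33342 (DNA) and rhodamine 123 (mitochondria), then imaged by fluorescence and light microscopy.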

A short description of data set [10]: Drug uptake in mitochondria of human A2780 cells at 0.1 uM after 24 hrs by fluorescence and light microscopy. Format: ADME. In a few lines: as §2
Data set [11] has as its system A2780. Briefly: Induction of apoptosis in human A2780 cells at 0.1 to 0.4 uM after 24 hrs by annexin V/propidium iodide staining-based flow cytometric method relative to control. Format: functional, cell-based. In a few lines: (§3)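 A2780 cells treated at 0.1 µM, and at up to 0.4 µM, compared with untreated control. Stained with annexin V/propidium iodide and quantified by FACS.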
(A flow cytometer gives signals particle by particle.)

Data set [12] deals with A2780. Briefly: Induction of necrosis in human A2780 cells at 0.1 uM after 24 hrs by annexin V/propidium iodide staining-based flow cytometric method relative to control. Format: functional, cell-based. In a few lines:
as §3

A word on the EC50: it is the concentration that produces a half-maximal response. In the case of `CC(=O)[C@@H]1CC[C@]2(C(=O)O)CC[C@]3(C)[C@H](CC[C@@H]4[C@@]5(C)CC[C@H](O)C(C)(C)[C@@H]5CC[C@]43C)[C@@H]12` [PLATANIC ACID], the EC50 in data set [1], in [2], in data set [3], in data set [4], in [5] and in data set [6] was above 30 µM in each case.

Consider `CC(=O)O[C@H]1CC[C@]2(C)[C@H]3CC=C4[C@@H]5[C@@H](C)[C@H](C)CC[C@]5(C(=O)N5CCNCC5)CC[C@@]4(C)[C@]3(C)CC[C@H]2C1(C)C`, for which the EC50 in data set [7] came out at 2.1 µM; in data set [1] it was 3.5 µM; in [2] it was 1.9 µM; in data set [3] it was 2.1 µM; in data set [4], 2.6 µM; in data set [5] it was 2 µM. Also, the concentration for a half-maximal effect (EC50) in data set [6] came to 3.2 µM.

With `CC(=O)O[C@H]1CC[C@]2(C)[C@H]3CC=C4[C@@H]5CC(C)(C)CC[C@]5(C(=O)N5CCNCC5)CC[C@@]4(C)[C@]3(C)CC[C@H]2C1(C)C`, the EC50 in [7] worked out at 1.7 µM; in data set [1], 3.8 µM; in data set [2] it was 1.3 µM; in data set [3], 1.7 µM; in [4] it was 2.7 µM; in data set [5], 1.7 µM. In data set [6], this compound gave a half-maximal effective concentration (EC50) of 2.3 µM.

For `CC1(C)CC[C@]2(C(=O)O)CC[C@]3(C)C(=CC[C@@H]4[C@@]5(C)C[C@@H](O)[C@H](O)C(C)(C)[C@@H]5CC[C@]43C)[C@@H]2C1` [MASLINIC ACID], the EC50 in data set [7] was 21.1 µM; in data set [1] it was 17 µM; in data set [2] it was 28.8 µM; in data set [3], 19.5 µM; in [4], 13.7 µM; in data set [5], above 30 µM. In [6], this compound displayed an EC50 of 23.4 µM.

With `C[C@H]1[C@H](C)CC[C@]2(C(=O)O)CC[C@]3(C)C(=CC[C@@H]4[C@@]5(C)CC[C@H](O)C(C)(C)[C@@H]5CC[C@]43C)[C@H]12` [URSOLIC ACID], the EC50 came out at 18.7 µM in data set [7] and 14.7 µM in data set [4].

For the compound `CC1(C)CC[C@]2(C(=O)O)CC[C@]3(C)C(=CC[C@@H]4[C@@]5(C)CC[C@H](O)C(C)(C)[C@@H]5CC[C@]43C)[C@@H]2C1` [OLEANOLIC_ACID], the EC50 in data set [7], in data set [1], in data set [2], in [4], in data set [5] and in data set [6] was above 30 µM each time.

On to `CC(=O)O[C@@H]1C[C@]2(C)[C@H]3CC=C4[C@@H]5CC(C)(C)CC[C@]5(C(=O)N5CCNCC5)CC[C@@]4(C)[C@]3(C)CC[C@H]2C(C)(C)[C@H]1OC(C)=O`, for which the EC50 in data set [7] worked out at 3.2 µM; in data set [2], 1.6 µM; in data set [3], 1.9 µM; in data set [5], 1 µM; in data set [6], 1.5 µM.

As to `CC1(C)[C@@H](O)CC[C@]2(C)[C@H]3C(=O)C=C4[C@@H]5C[C@@](C)(C(=O)O)CC[C@]5(C)CC[C@@]4(C)[C@]3(C)CC[C@@H]12` [ENOXOLONE], the EC50 in [7] was 18.7 µM; in data set [1] it was above 30 µM; in [2], above 30 µM; in data set [3], above 30 µM; in [4] it was above 30 µM; in data set [5] it was above 30 µM. For the same compound, the EC50 in [6] is above 30 µM.

Regarding `C=C(C)[C@@H]1CC[C@]2(C(=O)N3CCN(C(=O)c4ccccc4-c4c5ccc(=[N+](CC)CC)cc-5oc5cc(N(CC)CC)ccc45)CC3)CC[C@]3(C)[C@H](CC[C@@H]4[C@@]5(C)CC[C@H](OC(C)=O)C(C)(C)[C@@H]5CC[C@]43C)[C@@H]12`, the EC50 in [7] stood at 0.208 µM; in data set [1], 0.062 µM; in data set [2] it was 0.151 µM; in data set [3], 0.05 µM; in data set [4] it was 0.046 µM; in data set [5], 0.081 µM. Also, the EC50 in data set [6] is 0.176 µM.

`CCN(CC)c1ccc2c(-c3ccccc3C(=O)N3CCN(C(=O)[C@]45CCC(C)(C)C[C@H]4C4=CC[C@@H]6[C@@]7(C)C[C@@H](OC(C)=O)[C@H](OC(C)=O)C(C)(C)[C@@H]7CC[C@@]6(C)[C@]4(C)CC5)CC3)c3ccc(=[N+](CC)CC)cc-3oc2c1.[Cl-]`: the EC50 is 0.334 µM in [7]; 0.057 µM in data set [2]; 0.007 µM in data set [3]; 0.011 µM in [4]; 0.028 µM in data set [5]; 0.186 µM in [6]. Besides, the “Ratio EC50” value in data set [8] is reported as 50. Moreover, the outcome in [9] and in [11] was inactive. For the same compound, in data set [10], the Drug uptake entry is on record as “Active”. For the same compound, the result in [12] was Active.

Consider `CCN(CC)c1ccc2c(-c3ccccc3C(=O)N3CCN(C(=O)[C@]45CC[C@@H](C(C)=O)[C@@H]4[C@H]4CC[C@@H]6[C@@]7(C)CC[C@H](OC(C)=O)C(C)(C)[C@@H]7CC[C@@]6(C)[C@]4(C)CC5)CC3)c3ccc(=[N+](CC)CC)cc-3oc2c1`, for which the EC50 in data set [7] amounted to 0.171 µM; in data set [1], 0.145 µM; in data set [2] it was 0.099 µM; in [3] it was 0.036 µM; in data set [4], 0.1 µM; in [5] it was 0.07 µM. Besides, the EC50 in [6] amounted to 0.131 µM.

With `C=C(C)[C@@H]1CC[C@]2(C(=O)N3CCNCC3)CC[C@]3(C)[C@H](CC[C@@H]4[C@@]5(C)CC[C@H](OC(C)=O)C(C)(C)[C@@H]5CC[C@]43C)[C@@H]12`, the EC50 in data set [7] was 0.9 µM; in data set [1], 2.2 µM; in data set [2], 1 µM; in data set [3], 1.9 µM; in data set [4], 1.5 µM; in data set [5] it was 1.4 µM. The same compound yielded an EC50 in data set [6] of 2.2 µM.

Take `CCN(CC)c1ccc2c(-c3ccccc3C(=O)N3CCN(C(=O)[C@]45CCC(C)(C)C[C@H]4C4=CC[C@@H]6[C@@]7(C)CC[C@H](OC(C)=O)C(C)(C)[C@@H]7CC[C@@]6(C)[C@]4(C)CC5)CC3)c3ccc(=[N+](CC)CC)cc-3oc2c1`: the EC50 came to 0.137 µM in data set [7]; 0.045 µM in data set [1]; 0.091 µM in [2]; 0.032 µM in data set [3]; 0.043 µM in data set [4]; 0.062 µM in [5]. The compound also registered an EC50 in data set [6] of 0.12 µM.

`CC(=O)O[C@H]1CC[C@]2(C)[C@H]3C(=O)C=C4[C@@H]5C[C@@](C)(C(=O)N6CCNCC6)CC[C@]5(C)CC[C@@]4(C)[C@]3(C)CC[C@H]2C1(C)C`: the EC50 in data set [7] was found to be 8.7 µM; in data set [1] it was 10 µM; in data set [2] it was 4.5 µM; in data set [3] it was 8.2 µM; in data set [4], 9.4 µM; in [5], 8.4 µM. The midpoint of the response in data set [6], the EC50, lay at 10.5 µM.

Consider `CCN(CC)c1ccc2c(-c3ccccc3C(=O)N3CCN(C(=O)[C@]45CC[C@@H](C)[C@H](C)[C@H]4C4=CC[C@@H]6[C@@]7(C)CC[C@H](OC(C)=O)C(C)(C)[C@@H]7CC[C@@]6(C)[C@]4(C)CC5)CC3)c3ccc(=[N+](CC)CC)cc-3oc2c1`, for which the EC50 in data set [7] came to 0.137 µM; in data set [1], 0.047 µM; in data set [2] it was 0.083 µM; in data set [3], 0.038 µM; in [4] it was 0.047 µM; in data set [5] it was 0.075 µM. This compound also yielded an EC50 in [6] of 0.14 µM.

With `CCN(CC)c1ccc2c(-c3ccccc3C(=O)O)c3ccc(=[N+](CC)CC)cc-3oc2c1` [RHODAMINE], the EC50 in data set [7], in [1], in data set [2], in [3], in [4] and in [5] was above 30 µM throughout. For the same compound, the EC50 in data set [6] is above 30 µM.

In the case of `CC(=O)O[C@H]1CC[C@]2(C)[C@H]3CC[C@@H]4[C@H]5[C@H](C(C)=O)CC[C@]5(C(=O)N5CCNCC5)CC[C@@]4(C)[C@]3(C)CC[C@H]2C1(C)C`, the EC50 is 0.7 µM in [7]; 3.7 µM in [1]; 2.4 µM in data set [2]; 3.1 µM in data set [3]; 2.7 µM in data set [4]; 2.8 µM in data set [5]. This compound also came in with an EC50 in [6] of 3.9 µM.

Consider `C=C(C)[C@@H]1CC[C@]2(C(=O)O)CC[C@]3(C)[C@H](CC[C@@H]4[C@@]5(C)CC[C@H](O)C(C)(C)[C@@H]5CC[C@]43C)[C@@H]12` [BETULINIC ACID], for which the values for the half-maximal effective concentration (EC50) in data set [7] and in data set [4] were 16.1 µM and 9.4 µM, respectively.
